Assay results as given in PMC5599992 (Journal of Clinical Pharmacology, 2017).
“And” between values parts separate entries of the source, which are not always exact repeats. Equal values may be shown once. Read-outs that look alike come from different tables or passages of the source.

Experiments:
[1] = test system: CLL/SLL; assay: Best overall response in CLL/SLL subjects, phase 1b study AVL‐292‐003; type: in vivo, human
[2] = monkeys; ref data on file; cited from earlier work
[3] = test system: CYP1A2; settings: ref data on file; cited from earlier work
[4] = test system: CYP3A4; settings: ref data on file; cited from earlier work
[5] = rats; ref data on file; cited from earlier work
[6] = test system: CLL/SLL; assay: Exposure‐response analysis; type: in vivo, human
Procedure, shortened: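 In relapsed/refractory CLL/SLL patients from the phase 1b study, log-transformed steady-state AUC came from noncompartmental analysis. ORR (CR, CRi or PR; updated iwCLL criteria) was modeled as responder vs nonresponder by logistic regression, first univariate, then multivariate with stepwise forward/backward covariate selection. Covariates were age, BSA, sex, race, QD vs BID regimen, CLcr, bilirubin, albumin, ALT and AST.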

[7] = test system: CLL/SLL; assay: Threshold analysis; type: in vivo, human; settings: threshold 300 ng/mL
[8] = Population pharmacokinetic analysis of CC‐292; type: in vivo, human
Procedure, shortened: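 Data came from healthy volunteers (50, 100 or 200 mg or placebo orally QD for 7 days; intensive sampling predose to 24 h on days 1 and 7, troughs on days 3–6) and patients (sparse cycle 1–3 samples). Plasma was assayed by LC-MS/MS (LLOQ ≤0.5 ng/mL, labeled internal standard). The NONMEM FOCE-I 2-compartment model with first-order absorption and lag used ln-transformed data and separate residual error per population. There were 1000 bootstrap runs with 5th–95th percentile CIs.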

[9] = rats; ref data on file; cited from earlier work; remark: listed apart in the source
[10] = based on final population PK parameters

C=CC(=O)Nc1cccc(Nc2nc(Nc3ccc(OCCOC)cc3)ncc2F)c1 [CC‐292]
Best overall response: Complete response ([1]; 125 mg QD): 0 n (%) | Best overall response: Partial response ([1]; 125 mg QD): 1 (33.3) n (%) | Best overall response: Progression disease ([1]; 125 mg QD): 0 n (%) | Best overall response: Stable disease ([1]; 125 mg QD): 2 (66.7) n (%) | Overall response rate ([1]; 125 mg QD): 1 (33.3) n (%) | Best overall response: Complete response ([1]; 250 mg QD): 0 n (%) | Best overall response: Partial response ([1]; 250 mg QD): 0 n (%) | Best overall response: Progression disease ([1]; 250 mg QD): 0 n (%) | Best overall response: Stable disease ([1]; 250 mg QD): 1 (100) n (%) | Overall response rate ([1]; 250 mg QD): 0 n (%) | Best overall response: Complete response ([1]; 375 mg BID): 0 n (%) | Best overall response: Partial response ([1]; 375 mg BID): 4 (66.7) n (%) | Best overall response: Progression disease ([1]; 375 mg BID): 0 n (%) | Best overall response: Stable disease ([1]; 375 mg BID): 2 (33.3) n (%) | Overall response rate ([1]; 375 mg BID): 4 (66.7) n (%) | Best overall response: Complete response ([1]; 400 mg QD): 0 n (%) | Best overall response: Partial response ([1]; 400 mg QD): 1 (25.0) n (%) | Best overall response: Progression disease ([1]; 400 mg QD): 0 n (%) | Best overall response: Stable disease ([1]; 400 mg QD): 3 (75.0) n (%) | Overall response rate ([1]; 400 mg QD): 1 (25.0) n (%) | Best overall response: Complete response ([1]; 500 mg BID): 0 n (%) | Best overall response: Partial response ([1]; 500 mg BID): 19 (61.3) n (%) | Best overall response: Progression disease ([1]; 500 mg BID): 0 n (%) | Best overall response: Stable disease ([1]; 500 mg BID): 12 (38.7) n (%) | Overall response rate ([1]; 500 mg BID): 19 (61.3) n (%) | Best overall response: Complete response ([1]; 625 mg QD): 0 n (%) | Best overall response: Partial response ([1]; 625 mg QD): 0 n (%) | Best overall response: Progression disease ([1]; 625 mg QD): 0 n (%) | Best overall response: Stable disease ([1]; 625 mg QD): 1 (100) n (%) | Overall response rate ([1]; 625 mg QD): 0 n (%) | Best overall response: Complete response ([1]; 750 mg QD): 0 n (%) | Best overall response: Partial response ([1]; 750 mg QD): 12 (41.4) n (%) | Best overall response: Progression disease ([1]; 750 mg QD): 1 (3.4) n (%) | Best overall response: Stable disease ([1]; 750 mg QD): 16 (55.2) n (%) | Overall response rate ([1]; 750 mg QD): 12 (41.4) n (%) | Best overall response: Complete response ([1]; 1000 mg QD): 0 n (%) | Best overall response: Partial response ([1]; 1000 mg QD): 4 (57.1) n (%) | Best overall response: Progression disease ([1]; 1000 mg QD): 0 n (%) | Best overall response: Stable disease ([1]; 1000 mg QD): 3 (42.9) n (%) | Overall response rate ([1]; 1000 mg QD): 4 (57.1) n (%) | Best overall response: Complete response ([1]; Total, all cohorts): 0 n (%) | Best overall response: Partial response ([1]; Total, all cohorts): 41 (50.0) n (%) | Best overall response: Progression disease ([1]; Total, all cohorts): 1 (1.2) n (%) | Best overall response: Stable disease ([1]; Total, all cohorts): 40 (48.8) n (%) | Overall response rate ([1]; Total, all cohorts): 41 (50.0) n (%) | extent of bioavailability [2]: 11% | metabolism by CYP1A2 [3]: extensively metabolized | metabolism by CYP3A4 [4]: extensively metabolized | CC‐292–derived radioactivity excreted in the bile [5]: ~79 % of the dose | mean ORR ([6]; first quartile of average AUC): 35% | mean ORR ([6]; fourth quartile of average AUC): 50.2% | duration/coverage at and above the threshold concentration ([7]; 375 mg BID): ~10.4 h | duration/coverage at and above the threshold concentration ([7]; 750 mg QD): 6.6 h | interindividual variability for V2/F ([8]; base model): 88% | distribution rate [8, 10]: 0.11 h⁻¹ | elimination rate [8, 10]: 0.85 h⁻¹ | Alag1, Bootstrap Estimate (95%CI) ([8]; bootstrap N = 1000): 0.428 (0.414‐0.439) h | CL/F, Bootstrap Estimate (95%CI) ([8]; bootstrap N = 1000): 131.9 (109.0‐166.6) L/h | Effect of age on V2/F, Bootstrap Estimate (95%CI) ([8]; bootstrap N = 1000): 0.946 (0.592‐1.355) | Interindividual variability ωV2/F: ωCL/F, Bootstrap Estimate (95%CI) ([8]; bootstrap N = 1000): 0.321 (0.198‐0.461) | Interindividual variability ω^2 CL/F, Bootstrap Estimate (95%CI) ([8]; bootstrap N = 1000): 0.306 (0.202‐0.454) | Interindividual variability ω^2 V2/F, Bootstrap Estimate (95%CI) ([8]; bootstrap N = 1000): 0.750 (0.526‐1.010) | Q/F, Bootstrap Estimate (95%CI) ([8]; bootstrap N = 1000): 18.4 (15.3‐21.7) L/h | V2/F, Bootstrap Estimate (95%CI) ([8]; bootstrap N = 1000): 156.4 (130.2‐187.8) L | V3/F, Bootstrap Estimate (95%CI) ([8]; bootstrap N = 1000): 71.7 (61.4‐83.5) L | ka, Bootstrap Estimate (95%CI) ([8]; bootstrap N = 1000): 0.97 (0.86‐1.11) h^−1 | Residual variability HNP, Bootstrap Estimate (95%CI) ([8]; bootstrap N = 1000, healthy normal study subjects): 0.230 (0.180‐0.288) | Residual variability Patients, Bootstrap Estimate (95%CI) ([8]; bootstrap N = 1000, patients): 0.654 (0.537‐0.708) | Vd/F ([8]; both, human, plasma, oral): 158 L | clearance ([8]; both, human, plasma, oral): 2230 mL/min | interindividual variability for V2/F ([8]; final model (age included)): 86% | Alag1, absorption lag time, Estimate ([8]; final population PK model): 0.427 h | Interindividual variability ωV2/F: ωCL/F, Estimate ([8]; final population PK model): 0.328 | Interindividual variability ω^2 CL/F, Estimate ([8]; final population PK model): 0.317 | Interindividual variability ω^2 V2/F, Estimate ([8]; final population PK model): 0.755 | lower CL/F in female subjects compared to male subjects ([8]; final population PK model): 26% | Residual variability HNP, Estimate ([8]; final population PK model, healthy normal study subjects): 0.234 | ka, first‐order absorption rate constant, Estimate ([8]; final population PK model, oral, healthy subjects and patients): 0.97 h⁻¹ and 0.974 h⁻¹ | Residual variability Patients, Estimate ([8]; final population PK model, patients): 0.659 | Effect of age on V2/F, Estimate ([8]; final population PK model, power exponent): 0.946 | CL/F, apparent clearance, Estimate ([8]; final population PK model, typical value for male subjects): 134 L/h and 134.0 L/h | CL/F relative to Q/F (Q/F lower than CL/F) ([8]; in vivo): 7.2 fold and ~7 fold | differences in drug exposures between female and male subjects ([8]; in vivo): below 26% | extent of bioavailability [9]: 57%
